Assay [1] concerns Lipid bilayer. Nature of the assay: Inhibition of PEG-induced DOPC/DOPE/DOPG/CH (50/30/10/10 mol%) small unilamellar vesicles assessed as lipid mixing at 1:100 compound: lipid concentration preincubated for 10 mins followed by PEG addition by spectrofluorometric analysis (reference value: 67.8 +/- 2.7 %). The method in brief: (§1)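 Lipid mixing followed as FRET dilution. Vesicles carrying 0.8 mol% NBD-PE and Rh-PE mixed 1:9 with probe-free vesicles at 200 μM lipid. Peptide 2 μM added 10 min before 6% (w/v) PEG at 37 °C. NBD donor intensity rise recorded over time; TX-100 defines complete mixing.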

For assay [2], the system named is Lipid bilayer. The assay is described as follows: Inhibition of PEG-induced DOPC/DOPE/DOPG (60/30/10 mol%) small unilamellar vesicles assessed as content mixing at 1:100 compound: lipid concentration preincubated for 10 mins followed by PEG addition by fluorescence based analysis (reference value: 16.7 +/- 0.6 %). In outline:
(§2)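 Content mixing by Tb3+/DPA complex fluorescence. Vesicles loaded with 8 mM TbCl3 or 80 mM DPA, external probe removed by gel filtration. Mixed 1:1 at 200 μM lipid; peptide 2 μM added 10 min before 6% (w/v) PEG, 37 °C. Normalised to co-encapsulated and detergent-treated samples.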

Assay [3] relates to Lipid bilayer. The assay is described as follows: Inhibition of PEG-induced DOPC/DOPE/DOPG/CH (40/30/10/20 mol%) small unilamellar vesicle assessed as content mixing at 1:100 compound: lipid concentration preincubated for 10 mins followed by PEG addition by fluorescence based analysis (reference value: 23.0 +/- 0.9 %). In outline: as §2
For assay [4], the system named is Lipid bilayer. Nature of the assay: Inhibition of PEG-induced DOPC/DOPE/DOPG (60/30/10 mol%) small unilamellar vesicle assessed as content leakage at 1:100 compound: lipid concentration preincubated for 10 mins followed by PEG addition by fluorescence based analysis (reference value: 11.7 +/- 0.4 %). In outline:
(§3)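 Leakage read as loss of fluorescence from vesicles co-encapsulating 8 mM TbCl3 and 80 mM DPA, external probe removed. Lipid 200 μM; peptide 2 μM added 10 min before 6% (w/v) PEG at 37 °C. 100% leakage set with 0.1% (w/v) Triton X-100.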

In assay [5] the test system is Lipid bilayer. The assay is described as follows: Inhibition of PEG-induced DOPC/DOPE/DOPG/CH (50/30/10/10 mol%) small unilamellar vesicles assessed as content leakage at 1:100 compound: lipid concentration preincubated for 10 mins followed by PEG addition by fluorescence based analysis (reference value: 13.6 +/- 0.5 %). The method in brief: as §3
Assay [6] relates to Lipid bilayer. Nature of the assay: Inhibition of PEG-induced DOPC/DOPE/DOPG/CH (40/30/10/20 mol%) small unilamellar vesicles assessed as content leakage at 1:100 compound: lipid concentration preincubated for 10 mins followed by PEG addition by fluorescence based analysis (reference value: 11.1 +/- 0.4 %). In outline:
as §3

Assay [7] has as its system Lipid bilayer. The assay is described as follows: Inhibition of PEG-induced DOPC/DOPE/DOPG/CH (50/30/10/10 mol%) small unilamellar vesicles assessed as increase in lipid mixing at 1:100 compound: lipid concentration preincubated for 10 mins followed by PEG addition by spectrofluorometric analysis relative to control. In outline:
as §1

Assay [8] relates to Lipid bilayer. Nature of the assay: Inhibition of PEG-induced DOPC/DOPE/DOPG/CH (50/30/10/10 mol%) small unilamellar vesicles assessed as content mixing at 1:100 compound: lipid concentration preincubated for 10 mins followed by PEG addition by fluorescence based analysis relative to control. In outline: as §2
Assay [9] deals with Lipid bilayer. Nature of the assay: Inhibition of PEG-induced DOPC/DOPE/DOPG/CH (50/30/10/10 mol%) small unilamellar vesicles assessed as content leakage at 1:100 compound: lipid concentration preincubated for 10 mins followed by PEG addition by fluorescence based analysis relative to control. In outline:
as §3

Assay [10] relates to Lipid bilayer. Nature of the assay: Inhibition of PEG-induced DOPC/DOPE/DOPG/CH (40/30/10/20 mol%) small unilamellar vesicles assessed as increase in lipid mixing at 1:100 compound: lipid concentration preincubated for 10 mins followed by PEG addition by spectrofluorometric analysis relative to control. The method in brief:
as §1

The test system of assay [11] is Lipid bilayer. The assay is described as follows: Inhibition of PEG-induced DOPC/DOPE/DOPG/CH (40/30/10/20 mol%) (20 CH) small unilamellar vesicles fusion assessed as content mixing at 1:100 compound: lipid concentration preincubated for 10 mins followed by PEG addition by spectrofluorometric analysis. In outline:
as §2

Assay [12] concerns Lipid bilayer. Nature of the assay: Disruption of interfacial region in DOPC/DOPE/DOPG/CH (40/30/10/20 mol%) small unilamellar vesicles at 2 to 10 uM by TMA-DPH based fluorescence anisotropy. The note with it: dose 2-10 µM. In outline: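 TMA-DPH steady-state anisotropy in SUVs (200 μM total lipid) across a range of peptide concentrations. Excitation 360 nm, emission 428 nm, 5 nm slits. Buffer 10 mM TES, 100 mM NaCl, 1 mM CaCl2, 1 mM EDTA, pH 7.4, 37 °C. Anisotropy from polarised intensities with G-factor correction; mean ± S.E. of at least three measurements.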

Assay [13] has as its system Lipid bilayer. Nature of the assay: Inhibition of interfacial polarity in DOPC/DOPE/DOPG (60/30/10 mol%) small unilamellar vesicles assessed as decrease in interfacial polarity at 2 to 10 uM by TMA-DPH fluorescence analysis. The note with it: dose 2-10 µM. The method in brief:
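Interfacial polarity from TMA-DPH mean fluorescence lifetime in SUVs across peptide concentrations. TCSPC with 340 nm pulsed LED excitation, Ludox for IRF, 10 000 peak counts. Multi-exponential fits with χ2 ≤ 1.2; intensity-averaged lifetime. Run at 37 °C, pH 7.4 TES buffer, 200 μM lipid.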

In assay [14] the test system is Lipid bilayer. Nature of the assay: Reduction of apparent rotational correlation time in DOPC/DOPE/DOPG (60/30/10 mol%) small unilamellar vesicles at 2 to 10 uM by TMA-DPH anisotropy analysis. The note with it: dose 2-10 µM. In outline: (§4)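 Apparent rotational correlation time of TMA-DPH from the Perrin equation, combining steady-state anisotropy and mean lifetime with r0 = 0.4. SUVs at 200 μM lipid with varying peptide, in TES/NaCl/CaCl2/EDTA buffer pH 7.4 at 37 °C; at least three measurements.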

The test system of assay [15] is Lipid bilayer. Nature of the assay: Reduction of apparent rotational correlation time in DOPC/DOPE/DOPG/CH (50/30/10/10 mol%) small unilamellar vesicles at 2 to 10 uM by TMA-DPH anisotropy analysis. The note with it: dose 2-10 µM. In outline: as §4
The next assay relates to Influenza A virus H3N2. Nature of the assay: Antiviral activity against Influenza A virus X-31 (H3N2) infected in MDCK cells assessed as inhibition of viral infection preincubated for 48 hrs followed by viral infection for 45 mins by MTT assay. The format is functional, organism-based. The note with it: X-31, MDCK. The method in brief:
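A549 or MDCK cells seeded 1.5 × 10^4 per well, grown 24 h. Virus premixed with two-fold serial peptide dilutions in serum-free medium with trypsin (2.5 μg ml-1). Cells infected 45 min at 37 °C, washed, then kept 48 h in medium with 0.1% FBS, 0.3% BSA and trypsin. MTT 4 h, absorbance 570 nm. CPE inhibition normalised to cell and virus controls, dose-response fit for EC50; at least 3 sets.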

Active and inactive are the calls of the source. No cut-off for these calls is given here. Where a SMILES comes first, the peptide text is derived from it.

Consider `CC[C@H](C)[C@H](NC(=O)[C@H](CC(C)C)NC(=O)[C@H](C)NC(=O)[C@@H](NC(=O)[C@H](Cc1ccccc1)NC(=O)[C@H](CCCCN)NC(=O)[C@@H]1CCCN1C(=O)[C@H](CC(N)=O)NC(=O)[C@@H](NC(=O)[C@H](C)NC(=O)[C@H](CS)NC(=O)[C@H](Cc1ccccc1)NC(=O)CNC(=O)[C@H](CO)NC(=O)[C@H](CC(=O)O)NC(=O)[C@H](Cc1c[nH]c2ccccc12)NC(=O)[C@@H](NC(=O)[C@@H](N)[C@@H](C)O)[C@@H](C)O)C(C)C)C(C)C)C(=O)N[C@@H](CS)C(=O)N[C@@H](CC(=O)O)C(=O)N[C@@H](Cc1c[nH]c2ccccc12)C(=O)N[C@@H](CO)C(=O)NCC(=O)O` (H-TTWDSGFCAVNPKFVALICDWSG-OH), for which the inhibition with Lipid bilayer [1] was 72.1%; with Lipid bilayer [2] it was 9.8%; with Lipid bilayer [3] it was 15.5%; in the assay on Lipid bilayer [4], 8.7%; with Lipid bilayer [5], 8.3%; with Lipid bilayer [6], 14.4%. Also, the inhibition in the assay on Lipid bilayer [7] is 6%; with Lipid bilayer [8], 30%; in the assay with Lipid bilayer [9] it was 40%; in the assay on Lipid bilayer [10], 8%; in the assay with Lipid bilayer [13] it was “Active; Partial Reduction Is Observed”. Besides, the inhibition entry with Lipid bilayer [11] was “Active”. Also, the Activity result in the assay with Lipid bilayer [12] is reported as “Active; Less Stiff In Membranes”. Moreover, the result with Lipid bilayer [14] and in the assay on Lipid bilayer [15] was Active. The EC50 with Influenza A virus H3N2 was approximately 21.6 µM.

For the origin of these results see ChEMBL document CHEMBL6182829, “Developing peptide-based fusion inhibitors as an antiviral strategy utilizing coronin 1 as a template” (RSC Med Chem, 2025).
